ChEMBL document CHEMBL3045213, “Antifungal activity of thiophenes from Echinops ritro” (J Agric Food Chem, 2006)
Active and inactive are the calls of the source. The rule behind the calls is not given here.

Assays:
[1] = system: Phomopsis viticola; test: Antifungal activity against Phomopsis viticola after 48 hr by 96-well microtiter based microdilution method
[2] = system: Fusarium oxysporum; test: Growth inhibition of Fusarium oxysporum at 0.3 to 30 uM after 48 hr by 96-well microtiter based microdilution method; type: functional, organism-based
In short: (§1)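 Conidia from 7-10-day-old PDA cultures adjusted photometrically (%T at 625 nm) to 1.0 × 10^6 conidia/mL. Compounds dissolved in 95% ethanol at 12 mM (stock) and diluted 1:4 with MOPS-buffered RPMI. Final concentrations were 0.3, 3.0, 30.0 µM in 96-well plates. Incubated at 24 °C with a 12-h photoperiod. Growth was read as absorbance at 620 nm at 48 h. Percent inhibition was pooled from two experiments replicated in time. Controls were broth+inoculum and solvent+broth wells.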

[3] = system: Phomopsis obscurans; test: Antifungal activity against Phomopsis obscurans after 72 hr by 96-well microtiter based microdilution method; type: functional, organism-based; conditions: Paraphomopsis obscurans
In short: (§2)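 Conidia from 7–10-day PDA cultures (24 °C, 12-h photoperiod) were counted photometrically from %T at 625 nm. Compounds were taken from 12 mM stocks in 95% ethanol, diluted 1:4 in MOPS-buffered RPMI, and tested at six final concentrations (1.55–50.0 µM) with incubation under the same growth conditions.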

[4] = system: Phomopsis obscurans; test: Antifungal activity against Phomopsis obscurans after 48 hr by 96-well microtiter based microdilution method; type: functional, organism-based; conditions: Paraphomopsis obscurans
In short: as §2

[5] = system: Colletotrichum gloeosporioides; test: Antifungal activity against Colletotrichum gloeosporioides after 72 hr by 96-well microtiter based microdilution method; type: functional, organism-based
In short: as §2

[6] = system: Phomopsis viticola; test: Antifungal activity against Phomopsis viticola after 72 hr by 96-well microtiter based microdilution method
[7] = system: Colletotrichum gloeosporioides; test: Growth inhibition of Colletotrichum gloeosporioides at 30 uM after 48 hr by 96-well microtiter based microdilution method; type: functional; conditions: read-out: GI
In short: as §1

[8] = system: Colletotrichum fragariae; test: Antifungal activity against Colletotrichum fragariae after 48 hr by 96-well microtiter based microdilution method; type: functional, organism-based
In short: as §2

[9] = system: Colletotrichum gloeosporioides; test: Growth inhibition of Colletotrichum gloeosporioides at 0.3 to 30 uM after 48 hr by 96-well microtiter based microdilution method; type: functional, organism-based
In short: as §1

[10] = system: Fusarium oxysporum; test: Growth inhibition of Fusarium oxysporum at 30 uM after 48 hr by 96-well microtiter based microdilution method; type: functional; conditions: read-out: GI
In short: as §1

[11] = system: Botrytis cinerea; test: Antifungal activity against Botryotinia fuckeliana after 72 hr by 96-well microtiter based microdilution method; type: functional, organism-based
In short: as §2

[12] = system: Botrytis cinerea; test: Antifungal activity against Botryotinia fuckeliana after 48 hr by 96-well microtiter based microdilution method; type: functional, organism-based
In short: as §2

[13] = system: Colletotrichum fragariae; test: Antifungal activity against Colletotrichum fragariae after 72 hr by 96-well microtiter based microdilution method; type: functional, organism-based
In short: as §2

[14] = system: Fusarium oxysporum; test: Antifungal activity against Fusarium oxysporum after 72 hr by 96-well microtiter based microdilution method; type: functional, organism-based
In short: as §2

[15] = system: Colletotrichum acutatum; test: Antifungal activity against Colletotrichum acutatum after 48 hr by 96-well microtiter based microdilution method; type: functional, organism-based
In short: as §2

[16] = system: Colletotrichum gloeosporioides; test: Antifungal activity against Colletotrichum gloeosporioides after 48 hr by 96-well microtiter based microdilution method; type: functional, organism-based
In short: as §2

[17] = system: Fusarium oxysporum; test: Antifungal activity against Fusarium oxysporum after 48 hr by 96-well microtiter based microdilution method; type: functional, organism-based
In short: as §2

[18] = system: Colletotrichum acutatum; test: Antifungal activity against Colletotrichum acutatum after 72 hr by 96-well microtiter based microdilution method; type: functional, organism-based
In short: as §2

[19] = system: Colletotrichum fragariae; test: Growth inhibition of Colletotrichum fragariae at 3 uM after 48 hr by 96-well microtiter based microdilution method; type: functional, organism-based
In short: (§3)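 Three-point broth microdilution used final concentrations of 0.3, 3.0 and 30.0 µM, diluted from 12 mM ethanol stocks into MOPS-buffered RPMI. Conidial inoculum was counted photometrically at 625 nm and incubated at 24 °C with a 12-h photoperiod. A620 was read at 48 h and converted to percent growth inhibition. Controls were inoculated broth wells and solvent wells without inoculum.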

[20] = system: Colletotrichum gloeosporioides; test: Growth inhibition of Colletotrichum gloeosporioides at 3 uM after 48 hr by 96-well microtiter based microdilution method; type: functional; conditions: read-out: GI
In short: as §3

[21] = system: Fusarium oxysporum; test: Growth inhibition of Fusarium oxysporum at 0.3 uM after 48 hr by 96-well microtiter based microdilution method; type: functional; conditions: read-out: GI
In short: (§4)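 F. oxysporum conidia (photometric count, %T 625 nm) were tested in MOPS-buffered RPMI broth microdilution at final concentrations of 0.3, 3.0 and 30.0 µM, diluted from 12 mM ethanol stocks. Plates were incubated at 24 °C with a 12-h photoperiod, and A620 was read at 48 h. Mean percent growth inhibition was pooled from two experiments replicated in time.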

[22] = system: Fusarium oxysporum; test: Growth inhibition of Fusarium oxysporum at 3 uM after 48 hr by 96-well microtiter based microdilution method; type: functional; conditions: read-out: GI
In short: as §4

[23] = system: Colletotrichum acutatum; test: Growth inhibition of Colletotrichum acutatum at 3 uM after 48 hr by 96-well microtiter based microdilution method; type: functional, organism-based
In short: as §3

SMILES	IC50 [1] [µM]	growth inhibition (GI) [2]	IC50 [3] [µM]	IC50 [4] [µM]	IC50 [5] [µM]	IC50 [6] [µM]	inhibition of growth at 30 µM [7] [%]	IC50 [8] [µM]	growth inhibition (GI) [9]	inhibition of growth at 30 µM [10] [%]	IC50 [11] [µM]	IC50 [12] [µM]	IC50 [13] [µM]	IC50 [14] [µM]	IC50 [15] [µM]	IC50 [16] [µM]	IC50 [17] [µM]	IC50 [18] [µM]	other results
CC#CC#Cc1ccc(C#CCCO)s1	< 1.6	Active	13.5	2.9	6	4	100	4.4	Active	100	41	29.4	12.5	20	3.5	2.6	9.5	19.2	
c1csc(-c2ccc(-c3cccs3)s2)c1 [ALPHA-TERTHIENYL]	< 6.3	Active	9.6	7.2	< 1.6	< 6.3		4.9	Active		> 50	> 50	9	> 50	3	< 1.6	5	5.3	growth inhibition (GI) [19]: Active; inhibition of growth at 3 µM [20]: 98%; inhibition of growth at 0.3 µM [21]: 25%; inhibition of growth at 3 µM [22]: 98%; growth inhibition (GI) [23]: Active
C=CC#Cc1ccc(-c2cccs2)s1	19.5	Active	> 50	> 50	10.2	22	96	28	Active	96	> 50	> 50	46	> 50	7.6	4.2	> 50	28.5	
C(#C[C@@H]1CC[C@H]1C#Cc1ccc(-c2cccs2)s1)c1ccc(-c2cccs2)s1		inactive							inactive										
O=C1C2CC=CCC2C(=O)N1SC(Cl)(Cl)Cl (stereo not given) [CAPTAN]	18		3.9	2.4	< 1.6	20		< 1.6			< 1.6	< 1.6	2.1	5.8	< 1.6	< 1.6	2.2	2.1	
CC(=O)OCC(C#Cc1ccc(-c2cccs2)s1)OC(C)=O (stereo not given)		inactive							inactive										
CC(C)CC(=O)OCCC#Cc1ccc(-c2cccs2)s1		inactive							inactive										
OCCC#Cc1ccc(-c2cccs2)s1		Active							Active										
C(#C[C@@H]1CC[C@@H]1C#Cc1ccc(-c2cccs2)s1)c1ccc(-c2cccs2)s1		inactive							inactive										
CC#CC#Cc1ccc(C#CC(Cl)COC(C)=O)s1 (stereo not given)		Active					81		Active	82									
